Values belong to the compound of their own block, whether it stands above or below them. Activity calls are given as the source filed them. The rule behind the calls is not given here.
What was measured:
[1] = Drug uptake in human HN-143 T-EC cells assessed as drug retention at 1600 nM incubated for 24 hrs in presence of 10% fetal bovine serum measured after 72 hrs chase period by fluorescent microscopy imaging based analysis; format: ADME, cell-based; conditions: 1.6 µM
Summary of the method: (§1)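 Cells incubated 24 h in medium with 10% serum and 1600 nM PS, then chased in PS-free medium for up to 72 h with daily medium changes. Cellular PS was measured daily by fluorescence microscopy; net fluorescence intensity per full image frame was quantified in arbitrary units.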

[2] = Drug uptake in human HN-143-T-EC cells assessed as drug retention in mitochondria measured after 72 hrs chase period by fluorescent microscopy; format: ADME
[3] = Drug uptake in human HN-143-T-EC cells assessed as drug retention in endoplasmic reticulum measured after 72 hrs by fluorescent microscopy; format: ADME, cell-based
[4] = tested on: HNT1; assay: Binding affinity to human HNT1 cell plasma membrane with CFSE-labeled HN-87 T-Fb assessed as drug retention at 1600 nM incubated for 24 hrs in presence of 10% fetal bovine serum measured after 24 hrs chase period by fluorescent microscopy; format: cell membranes
Summary of the method: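 HNT1 cells (p 72) co-cultured on collagen-1 with CFSE-stained HN-87 T-Fb fibroblasts (added to 24 h-old tumor cultures, grown 3–7 days to confluence). Treated 24 h with DMEM + 10% FBS and 1600 nM PS, chased 24 h in DMEM + 10% FBS, then fluorescence imaged under identical conditions.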

[5] = tested on: TEC1-2; assay: Binding affinity to human TEC1-2 cell plasma membrane assessed as drug retention at 1600 nM incubated for 24 hrs in presence of 10% fetal bovine serum measured after 48 hrs chase period by fluorescent microscopy; format: cell membranes
[6] = Drug uptake in human HN-143 T-EC cells assessed as drug retention at 1600 nM incubated for 24 hrs in presence of 10% fetal bovine by fluorescent microscopy imaging based analysis; format: ADME, cell-based; conditions: 1.6 µM; summary of the method: as §1
[7] = Solubility of the compound; format: physicochemical
[8] = tested on: HN-143 T-EC; assay: Binding affinity to human HN-143 T-EC cell membrane surface measured at 1600 nM incubated for 30 min; format: tissue-based
[9] = Drug uptake in human FaDu-124 cell membrane assessed as drug internalization at 1600 nM incubated for 30 mins at 37 degC; format: ADME, cell-based; conditions: fadu-124, 0.5 h, 1.6 µM
Summary of the method: (§2)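 FaDu-124 cells, 30 min on ice in serum-free DMEM with 1600 nM PS, then cell-associated fluorescence imaged. For diffusion into cells, cultures were then held 30 min at 37°C in fresh serum-free medium and imaged again.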

[10] = tested on: FaDu-124; assay: Binding affinity to human FaDu-124 cell membrane surface measured at 1600 nM incubated for 30 mins at 0 degC; format: tissue-based; summary of the method: as §2
[11] = Drug uptake in human HN-143 T-EC cells assessed as drug retention at 1600 nM incubated for 24 hrs in presence of 10% fetal bovine serum measured after 48 hrs chase period by fluorescent microscopy imaging based analysis; format: ADME, cell-based; conditions: 1.6 µM; summary of the method: as §1
[12] = Drug uptake in tissue cultured human TEC1-2 cells assessed as drug retention at 1600 nM incubated for 24 hrs in presence of 10% fetal bovine serum measured after 48 hrs chase period by fluorescent microscopy; format: ADME, tissue-based; conditions: tec1-2, 24 h, 1.6 µM
[13] = Photoreactivation in human TEC21 cells in presence of 10% fetal bovine serum under 665 nm light for 9 mins measured after 24 hrs by immune blot analysis; format: cell-based; conditions: tec-21, 24 h
Summary of the method: (§3)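 TEC-21 cells (p 8) treated 24 h in RPMI + 10% FBS with PS, imaged, chased 48 h in RPMI + 10% FBS, then irradiated 9 min with 665 nm light (6 mW/cm²). Cells were extracted immediately and immunoblotted for STAT3 crosslinking, EGFR and phospho-p38 MAPK.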

[14] = Drug uptake in human HN-143 T-EC cells assessed as slow release by measuring drug retention at 1600 nM incubated for 24 hrs in presence of 10% fetal bovine serum measured after 48 hrs chase period by fluorescent microscopy imaging based analysis; format: ADME, cell-based; conditions: 1.6 µM; summary of the method: as §1
[15] = Lipophilicity, logP of the compound; format: physicochemical; conditions: octanol/water
[16] = Photoreactivation in human TEC21 cells assessed as STAT3cross-linking in presence of 10% fetal bovine serum under 665 nm light for 9 mins measured after 24 hrs by immune blot analysis; format: cell-based; conditions: tec-21, 0.15 h; summary of the method: as §3
[17] = Drug uptake in tissue cultured human TEC1-2 cells assessed as drug retention at 1600 nM incubated for 24 hrs in presence of 10% fetal bovine serum measured after 24 hrs chase period by fluorescent microscopy; format: ADME, tissue-based; conditions: tec1-2, 24 h, 1.6 µM
[18] = Drug uptake in human HNT1 cells assessed as drug retention at 1600 nM incubated for 24 hrs in presence of 10% fetal bovine serum measured after 24 hrs chase period by fluorescent microscopy; format: ADME, cell-based; conditions: hnt1, 24 h, 1.6 µM

SMILES: CCCCCCOCc1c(C)c2cc3nc(c4c5[nH]c(cc6nc(cc1[nH]2)C(C)=C6CC)c(C)c5C(=O)C4)[C@@H](CCC(=O)O)C3C (stereo not given in full)
- Activity [8]: Active

SMILES: CCCCCCSC(C)c1c(C)c2cc3nc(c4c5[nH]c(cc6nc(cc1[nH]2)C(C)=C6CC)c(C)c5C(=O)C4)[C@@H](CCC(=O)O)C3C (stereo not given in full)
- Drug uptake [1]: Active
- Drug uptake [9]: Active
- Drug uptake [6]: Active
- Activity [10]: Active

SMILES: CCCCOC(CCC)c1c(C)c2cc3nc(c4c5[nH]c(cc6nc(cc1[nH]2)C(C)=C6CC)c(C)c5C(=O)C4)[C@@H](CCC(=O)O)C3C (stereo not given in full)
- Drug uptake [11]: Active
- Drug uptake [1]: Active
- Drug uptake [12]: Active
- Drug metabolism [13]: Metabolite_Detected
- Drug uptake [14]: Active
- Drug uptake [6]: Active
- Drug uptake [2]: Active
- logP [15]: 6.56
- Activity [16]: 3.1%
- Drug uptake [17]: Active
- Drug uptake [3]: Active

SMILES: CCCCC(C)OCc1c(C)c2cc3nc(c4c5[nH]c(cc6nc(cc1[nH]2)C(C)=C6CC)c(C)c5C(=O)C4)[C@@H](CCC(=O)O)C3C (stereo not given in full)
- Drug uptake [1]: Active
- Drug metabolism [13]: Metabolite_Detected
- Drug uptake [6]: Active
- Drug uptake [18]: Active
- Activity [16]: 0.2%
- Activity [8]: Active

SMILES: CCCCCCOC(CCC)c1c(C)c2cc3nc(c4c5[nH]c(cc6nc(cc1[nH]2)C(C)=C6CC)c(C)c5C(=O)C4)[C@@H](CCC(=O)OC)C3C (stereo not given in full)
- Drug uptake [1]: Active
- Drug uptake [2]: Active
- Drug uptake [3]: Active

Further lines, results first:

- Drug uptake [1]: Active
- Drug uptake [2]: Active
- Drug uptake [3]: Active
SMILES: CCCCOC(CCC)c1c(C)c2cc3nc(c4c5[nH]c(cc6nc(cc1[nH]2)C(C)=C6CC)c(C)c5C(=O)C4)[C@@H](CCC(=O)OC)C3C (stereo not given in full)

- Activity [4]: inactive
- Activity [5]: inactive
SMILES: CCCCC(C)OCc1c(C)c2cc3nc(c4c5[nH]c(cc6nc(cc1[nH]2)C(C)=C6CC)c(C)c5C(=O)C4)[C@@H](CCC(=O)OC)C3C (stereo not given in full)

- Activity [4]: inactive
- Activity [5]: inactive
SMILES: CCCCCCOCc1c(C)c2cc3nc(c4c5[nH]c(cc6nc(cc1[nH]2)C(C)=C6CC)c(C)c5C(=O)C4)[C@@H](CCC(=O)OC)C3C (stereo not given in full)

- Drug uptake [1]: Active
- Drug uptake [6]: Not Active
- solubility [7]: Soluble
SMILES: CCCCCCCCc1c(C)c2cc3nc(c4c5[nH]c(cc6nc(cc1[nH]2)C(C)=C6CC)c(C)c5C(=O)C4)[C@@H](CCC(=O)O)C3C (stereo not given in full)
